Converted amounts (≈) assume the structure as drawn. The source made the active and inactive calls. No cut-off for these calls is given here.
Columns and labels:
A549 = assay: Cytotoxicity against human A549 cells by SRB assay; type: functional; conditions: for EC50: Homo sapiens, A549, read-out: ED50 (the source's name)
Method in brief: (§1)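 Sulforhodamine B assay on human lung (A549) and breast (MCF-7) cancer cell lines; ED50 taken as the compound concentration giving 50% reduction in absorbance at 562 nm relative to untreated cells.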

MCF7 = assay: Cytotoxicity against human MCF7 cells by SRB assay; type: functional; conditions: for EC50: Homo sapiens, MCF7, read-out: ED50 (the source's name); method in brief: as §1
Plasmodium falciparum [1] = assay: Antimalarial activity against Plasmodium falciparum W2; type: functional, organism-based
Method in brief: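 In vitro drug susceptibility measured by parasite incorporation of radiolabeled hypoxanthine (modified Desjardins method); mefloquine and chloroquine run in parallel as positive controls.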

Plasmodium falciparum [2] = assay: Antimalarial activity against Plasmodium falciparum D6; type: functional, organism-based
Method in brief: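 Drug susceptibility in vitro by modified Desjardins method with Milhous modifications. Read-out is parasite incorporation of radiolabelled hypoxanthine. Mefloquine and chloroquine were run in parallel as positive controls.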

| Structure (SMILES) | EC50 (A549) [µg/mL] | EC50 (MCF7) [µg/mL] | IC50 (Plasmodium falciparum [1]) [µg/mL] | Activity (A549) | inhibition (INH) (MCF7) [%] | IC50 (Plasmodium falciparum [2]) [µg/mL] | inhibition (INH) (A549) [%] |
| --- | --- | --- | --- | --- | --- | --- | --- |
| COc1ccc2c3cc[n+]([O-])c4ccc(=O)n(c2c1)c34 | 18.5 (≈ 69.5 µM) | 18.9 (≈ 71 µM) | – | – | – | – | – |
| O=c1ccc2nccc3c4ccccc4n1c23 [CANTHIN-6-ONE] | 3.6 (≈ 16.3 µM) | 7.3 (≈ 33.1 µM) | 2.24 (≈ 10.2 µM) | – | – | – | – |
| O=C(O)CCc1nccc2c1[nH]c1ccccc12 | – | > 20 | – | inactive | 8 | – | – |
| COc1c(O)c2nccc3c4ccccc4n(c1=O)c23 [PICRASIDINE Q] | 16.2 (≈ 60.8 µM) | 18.1 (≈ 68 µM) | 3.52 (≈ 13.2 µM) | – | – | 2.96 (≈ 11.1 µM) | – |
| COc1ccc2c(c1)[nH]c1c(CCC(=O)O)nccc12 | > 20 | > 20 | – | – | 15 | – | 7 |
| O=c1ccc2nccc3c4ccc(O)cc4n1c23 | 10 (≈ 42.3 µM) | 19.6 (≈ 83 µM) | 2.34 (≈ 9.89 µM) | – | – | – | – |
| COc1ccc2c3ccnc4ccc(=O)n(c2c1)c43 | < 2.5 | 4.5 (≈ 18 µM) | – | – | – | – | 55 |

From ChEMBL document CHEMBL1147231, “Cytotoxic and antimalarial beta-carboline alkaloids from the roots of Eurycoma longifolia” (J Nat Prod, 2003)
